Reference: ChEMBL document CHEMBL4342528, “Discovery of a First-in-Class Protein Arginine Methyltransferase 6 (PRMT6) Covalent Inhibitor” (J Med Chem, 2020)
The source made the active and inactive calls. No cut-off for these calls is given here.

What was measured:
[1] = Inhibition of type 1 PRMT (unknown origin); parameters: species or system Homo sapiens
[2] = molecular target: T1, Protein arginine N-methyltransferase 6 (Homo sapiens, UniProt Q96LA8); assay: Inhibition of Flag-tagged PRMT6 (unknown origin) expressed in HEK293 cells at 2 uM incubated for 20 hrs assessed as reduction in H3R2me2a levels; format: cell-based
Target sequence in this assay (Q96LA8 whole entry, looked up): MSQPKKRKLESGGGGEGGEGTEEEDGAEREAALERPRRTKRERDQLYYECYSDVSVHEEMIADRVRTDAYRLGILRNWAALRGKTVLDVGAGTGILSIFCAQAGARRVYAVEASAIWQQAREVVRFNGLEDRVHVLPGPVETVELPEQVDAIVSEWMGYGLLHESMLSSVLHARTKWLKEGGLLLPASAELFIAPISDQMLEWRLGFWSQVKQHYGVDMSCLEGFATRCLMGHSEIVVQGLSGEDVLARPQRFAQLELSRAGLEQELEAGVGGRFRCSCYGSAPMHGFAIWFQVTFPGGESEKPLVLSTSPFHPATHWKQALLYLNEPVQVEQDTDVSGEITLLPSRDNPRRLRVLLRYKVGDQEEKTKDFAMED

[3] = molecular target: T2, Histone-arginine methyltransferase CARM1 (Homo sapiens) (UniProt Q86X55); assay: Inhibition of PRMT4 in human MCF7 cells assessed as reduction in BAF155 asymmetric dimethylation at 2 uM incubated for 2 days; format: cell-based
T2 sequence (whole entry): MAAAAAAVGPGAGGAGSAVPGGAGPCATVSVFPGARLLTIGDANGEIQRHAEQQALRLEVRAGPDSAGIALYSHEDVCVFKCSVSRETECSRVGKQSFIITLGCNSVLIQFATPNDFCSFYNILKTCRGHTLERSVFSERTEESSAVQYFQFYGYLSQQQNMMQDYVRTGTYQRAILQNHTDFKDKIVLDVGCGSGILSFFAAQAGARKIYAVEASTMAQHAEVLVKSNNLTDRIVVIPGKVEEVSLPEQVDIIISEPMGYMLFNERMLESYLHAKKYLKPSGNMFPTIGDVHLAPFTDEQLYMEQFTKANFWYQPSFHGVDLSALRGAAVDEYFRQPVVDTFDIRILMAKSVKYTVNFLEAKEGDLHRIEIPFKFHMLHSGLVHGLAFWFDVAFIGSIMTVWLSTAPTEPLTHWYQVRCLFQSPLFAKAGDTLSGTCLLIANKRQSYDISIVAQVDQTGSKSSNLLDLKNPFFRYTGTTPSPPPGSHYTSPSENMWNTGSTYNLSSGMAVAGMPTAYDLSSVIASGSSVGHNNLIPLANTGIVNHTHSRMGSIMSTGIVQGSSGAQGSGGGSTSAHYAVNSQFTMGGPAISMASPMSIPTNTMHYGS

[4] = molecular target: T1, Protein arginine N-methyltransferase 6; assay: Time dependent inhibition of human PRMT6 pre-incubated for 1 to 30 mins using [3H]SAM as donor and [3H]methylated biotin-labeled peptide as substrate by scintillation proximity assay
Target sequence in this assay (Q96LA8 whole entry, looked up): as the sequence (Q96LA8 whole entry, looked up) above

[5] = molecular target: T2, Histone-arginine methyltransferase CARM1 (Homo sapiens); assay: Inhibition of PRMT4 (unknown origin) assessed as reduction in incorporation of [3H]-labeled methyl group into biotinylated substrate using [3H-SAM] at 10 uM incubated for 1 hr by scintillation proximity assay
In short: (§1)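 Panel of 33 methyltransferases (22 PKMTs, 3 DNMTs, 8 PRMTs), each tested at 10 and 50 μM compound. Activity was read as ³H-methyl transfer from ³H-SAM in a radiometric assay done as previously described.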

[6] = molecular target: T2, Histone-arginine methyltransferase CARM1 (Homo sapiens); assay: Inhibition of PRMT4 (unknown origin) assessed as reduction in incorporation of [3H]-labeled methyl group into biotinylated substrate using [3H-SAM] at 50 uM incubated for 1 hr by scintillation proximity assay relative to control; in short: as §1
[7] = molecular target: T3, Protein arginine N-methyltransferase 8 (Homo sapiens, UniProt Q9NR22); assay: Inhibition of PRMT8 (unknown origin) assessed as reduction in incorporation of [3H]-labeled methyl group into biotinylated substrate using [3H-SAM] at 50 uM incubated for 1 hr by scintillation proximity assay relative to control; in short: as §1
Target sequence in this assay (Q9NR22 2-394 limits assumed): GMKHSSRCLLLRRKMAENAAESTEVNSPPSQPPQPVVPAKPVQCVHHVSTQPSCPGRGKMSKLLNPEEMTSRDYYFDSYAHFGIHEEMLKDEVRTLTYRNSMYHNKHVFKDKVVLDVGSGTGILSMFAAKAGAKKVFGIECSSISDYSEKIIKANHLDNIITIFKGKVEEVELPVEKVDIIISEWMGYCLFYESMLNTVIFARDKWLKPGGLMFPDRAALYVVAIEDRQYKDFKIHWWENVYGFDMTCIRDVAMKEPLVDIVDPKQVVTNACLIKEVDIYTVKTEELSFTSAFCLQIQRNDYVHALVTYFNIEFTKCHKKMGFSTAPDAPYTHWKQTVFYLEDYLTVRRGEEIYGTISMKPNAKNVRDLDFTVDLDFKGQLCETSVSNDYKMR

[8] = molecular target: T3, Protein arginine N-methyltransferase 8; assay: Inhibition of PRMT8 (unknown origin) assessed as reduction in incorporation of [3H]-labeled methyl group into biotinylated substrate using [3H-SAM] at 10 uM incubated for 1 hr by scintillation proximity assay; in short: as §1
Target sequence in this assay (Q9NR22 2-394 limits assumed): as above

[9] = molecular target: T4, Protein arginine N-methyltransferase 3 (Homo sapiens, UniProt O60678); assay: Inhibition of PRMT3 (unknown origin) assessed as reduction in incorporation of [3H]-labeled methyl group into biotinylated substrate using [3H-SAM] at 50 uM incubated for 1 hr by scintillation proximity assay relative to control; in short: as §1
Target sequence in this assay (O60678 2-531 limits assumed): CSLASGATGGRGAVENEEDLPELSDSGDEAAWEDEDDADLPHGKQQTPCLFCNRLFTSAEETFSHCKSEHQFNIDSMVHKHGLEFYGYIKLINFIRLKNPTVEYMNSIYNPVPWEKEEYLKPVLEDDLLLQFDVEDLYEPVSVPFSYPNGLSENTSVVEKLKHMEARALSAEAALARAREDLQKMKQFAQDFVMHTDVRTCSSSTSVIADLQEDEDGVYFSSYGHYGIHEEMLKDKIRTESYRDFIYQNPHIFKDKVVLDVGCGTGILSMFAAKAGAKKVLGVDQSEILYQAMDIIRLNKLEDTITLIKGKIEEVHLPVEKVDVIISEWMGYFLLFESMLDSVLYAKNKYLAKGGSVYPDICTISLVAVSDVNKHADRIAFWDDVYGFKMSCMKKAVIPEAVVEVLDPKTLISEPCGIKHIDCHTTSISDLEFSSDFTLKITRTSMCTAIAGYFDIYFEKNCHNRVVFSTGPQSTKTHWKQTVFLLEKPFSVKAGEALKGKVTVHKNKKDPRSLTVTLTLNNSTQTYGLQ

[10] = molecular target: T2, Histone-arginine methyltransferase CARM1 (Homo sapiens); assay: Inhibition of PRMT4 in human MCF7 cells assessed as reduction in BAF155 asymmetric dimethylation at 0.2 to 20 uM incubated for 2 days; format: cell-based
MCF7 = assay: Toxicity in human MCF7 cells assessed as reduction in cell viability up to 20 uM incubated for 3 days by CCK8 assay; format: cell-based; conditions: mcf7, 72 h
In short: (§2)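 Cells seeded 1×10^4 per well in triplicate, treated after 24 h with serial dilutions from 20 μM for 3 days; CCK-8 (WST-8) added, 4 h at 37 °C, absorbance at 450 nm; mean ± SD of three replicate experiments.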

[11] = molecular target: T3, Protein arginine N-methyltransferase 8; assay: Inhibition of human PRMT8 using [3H]SAM as donor and [3H]methylated biotin-labeled peptide as substrate by scintillation proximity assay
In short: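 Radiometric SPA: ³H-methyl transfer from ³H-SAM to biotin-labeled peptide, captured on streptavidin/scintillant-coated plate, counts per minute read; substrate and cofactor each at their Km for the enzyme; compound titrated; IC50 from triplicate determinations, mean ± SD.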
Target sequence in this assay (Q9NR22 whole entry): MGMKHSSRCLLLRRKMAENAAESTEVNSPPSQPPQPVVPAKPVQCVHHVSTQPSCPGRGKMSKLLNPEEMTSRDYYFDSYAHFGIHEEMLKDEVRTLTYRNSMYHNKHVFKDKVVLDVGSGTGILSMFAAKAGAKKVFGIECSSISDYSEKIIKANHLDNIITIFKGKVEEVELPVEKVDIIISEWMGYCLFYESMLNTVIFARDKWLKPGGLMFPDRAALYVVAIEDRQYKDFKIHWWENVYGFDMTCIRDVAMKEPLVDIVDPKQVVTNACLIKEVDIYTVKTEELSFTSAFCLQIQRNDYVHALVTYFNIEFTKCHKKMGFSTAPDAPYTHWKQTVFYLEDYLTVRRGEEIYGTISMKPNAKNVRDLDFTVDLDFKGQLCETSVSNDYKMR

[12] = molecular target: T4, Protein arginine N-methyltransferase 3; assay: Inhibition of PRMT3 (unknown origin) expressed in HEK293T cells were co-transfected with GFP-tagged histone H4 peptide assessed as reduction in H4R3 arginine asymmetric dimethylation at 0.2 to 20 uM incubated for 20 hrs; format: cell-based
Target sequence in this assay (O60678 2-531 limits assumed): as the sequence (O60678 2-531 limits assumed) above

PNT2 = assay: Toxicity in human PNT2 cells assessed as reduction in cell viability up to 20 uM incubated for 3 days by CCK8 assay; format: cell-based; conditions: pnt2, 72 h; in short: as §2
HEK-293T = assay: Toxicity in HEK293T cells assessed as reduction in cell viability up to 20 uM incubated for 3 days by CCK8 assay; format: cell-based; conditions: human, 72 h; in short: as §2
[13] = molecular target: T4, Protein arginine N-methyltransferase 3; assay: Inhibition of PRMT3 (unknown origin) assessed as reduction in incorporation of [3H]-labeled methyl group into biotinylated substrate using [3H-SAM] at 10 uM incubated for 1 hr by scintillation proximity assay; in short: as §1
Target sequence in this assay (O60678 2-531 limits assumed): as above

[14] = molecular target: T5, Protein arginine N-methyltransferase 1 (Homo sapiens, UniProt Q99873); assay: Inhibition of PRMT1 in human MCF7 cells assessed as reduction in H4R3me2a levels incubated for 2 days by fluorescence based assay; format: cell-based
In short: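 MCF7 cells with endogenous PRMT1 were treated with compound for 2 days, with MS023 (1 μM) as positive control. The H4R3me2a fluorescence signal was normalized to H4 and fitted nonlinearly to give IC50.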

[15] = molecular target: T1, Protein arginine N-methyltransferase 6; assay: Inhibition of PRMT6 (unknown origin) assessed as reduction in incorporation of [3H]-labeled methyl group into biotinylated substrate using [3H-SAM] at 50 uM incubated for 1 hr by scintillation proximity assay relative to control; in short: as §1
Target sequence in this assay (Q96LA8 whole entry, looked up): as the sequence (Q96LA8 whole entry, looked up) above

[16] = molecular target: T5, Protein arginine N-methyltransferase 1; assay: Inhibition of human PRMT1 using [3H]SAM as donor and [3H]methylated biotin-labeled peptide as substrate by scintillation proximity assay
Target sequence in this assay (Q99873 whole entry): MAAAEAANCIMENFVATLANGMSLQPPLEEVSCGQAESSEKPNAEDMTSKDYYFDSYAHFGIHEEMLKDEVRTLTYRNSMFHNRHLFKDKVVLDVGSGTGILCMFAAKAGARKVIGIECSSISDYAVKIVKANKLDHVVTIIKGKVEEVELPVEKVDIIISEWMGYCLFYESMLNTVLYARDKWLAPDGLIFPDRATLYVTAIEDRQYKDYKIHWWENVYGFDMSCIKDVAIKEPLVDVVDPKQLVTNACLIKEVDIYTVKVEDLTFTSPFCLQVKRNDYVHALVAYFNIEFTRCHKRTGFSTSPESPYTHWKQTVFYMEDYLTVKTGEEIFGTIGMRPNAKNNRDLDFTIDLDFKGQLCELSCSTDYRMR

[17] = molecular target: T6, Histone-arginine methyltransferase CARM1 (Homo sapiens, UniProt Q86X55); assay: Inhibition of human PRMT4 using [3H]SAM as donor and [3H]methylated biotin-labeled peptide as substrate by scintillation proximity assay
T6 sequence (Q86X55 whole entry): T2 sequence (whole entry)
In short: (§3)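 Compound titrated into the reaction; 1 h enzyme–compound preincubation stated for PRMT6. Methylated peptide captured on streptavidin/scintillant-coated plates and counted (cpm). IC50 from concentration–response, triplicate, mean ± SD.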

[18] = molecular target: T1, Protein arginine N-methyltransferase 6; assay: Inhibition of Flag-tagged PRMT6 (unknown origin) expressed in HEK293 cells at 0.1 to 10 uM incubated for 20 hrs assessed as reduction in H3R2me2a levels; format: cell-based
Target sequence in this assay (Q96LA8 whole entry, looked up): as the sequence (Q96LA8 whole entry, looked up) above

[19] = molecular target: T1, Protein arginine N-methyltransferase 6; assay: Inhibition of human PRMT6 using [3H]SAM as donor and [3H]methylated biotin-labeled peptide as substrate by scintillation proximity assay; conditions: read-out: IC50; in short: as §3
Target sequence in this assay (Q96LA8 whole entry): as the sequence (Q96LA8 whole entry, looked up) above

[20] = molecular target: T4, Protein arginine N-methyltransferase 3; assay: Inhibition of human PRMT3 using [3H]SAM as donor and [3H]methylated biotin-labeled peptide as substrate by scintillation proximity assay; in short: as §3
Target sequence in this assay (O60678 whole entry): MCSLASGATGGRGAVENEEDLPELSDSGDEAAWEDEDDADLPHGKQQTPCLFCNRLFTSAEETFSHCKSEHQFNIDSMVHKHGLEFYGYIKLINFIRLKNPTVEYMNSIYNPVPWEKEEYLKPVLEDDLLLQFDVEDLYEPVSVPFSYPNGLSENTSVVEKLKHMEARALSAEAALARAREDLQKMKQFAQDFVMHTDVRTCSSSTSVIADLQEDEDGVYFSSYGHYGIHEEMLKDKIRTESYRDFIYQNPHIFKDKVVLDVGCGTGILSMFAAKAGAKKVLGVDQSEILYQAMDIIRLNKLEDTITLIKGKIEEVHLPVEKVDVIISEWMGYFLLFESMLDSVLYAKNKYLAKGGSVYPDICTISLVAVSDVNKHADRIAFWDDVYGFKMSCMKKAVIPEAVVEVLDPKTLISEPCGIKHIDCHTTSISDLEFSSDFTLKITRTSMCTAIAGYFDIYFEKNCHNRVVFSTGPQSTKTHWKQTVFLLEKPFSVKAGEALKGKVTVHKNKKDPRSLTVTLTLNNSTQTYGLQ

[21] = molecular target: T1, Protein arginine N-methyltransferase 6; assay: Inhibition of PRMT6 (unknown origin) assessed as reduction in incorporation of [3H]-labeled methyl group into biotinylated substrate using [3H-SAM] at 10 uM incubated for 1 hr by scintillation proximity assay; in short: as §1
Target sequence in this assay (Q96LA8 whole entry, looked up): as the sequence (Q96LA8 whole entry, looked up) above

[22] = molecular target: T1, Protein arginine N-methyltransferase 6; assay: Covalent binding affinity to human PRMT6 assessed as covalent adduct. formation at 300 uM pre-incubated for 1 hr by mass spectrometry
In short: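 PRMT protein at 15 μM was incubated 1 h at room temperature with a 20-fold molar excess of inhibitor (300 μM). The reaction was quenched with 0.1% aqueous TFA, separated by HPLC (5–95% acetonitrile in water) and analysed by ESI time-of-flight LC/MS for protein–ligand adduct mass.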
Target sequence in this assay (Q96LA8 whole entry, looked up): as above

[23] = molecular target: T1, Protein arginine N-methyltransferase 6; assay: […] inhibition of human PRMT6 pre-incubated for 1 to 30 mins using [3H]SAM as donor and [3H]methylated biotin-labeled peptide as substrate by scintillation proximity assay
[24] = molecular target: T2, Histone-arginine methyltransferase CARM1 (Homo sapiens); assay: Inhibition of PRMT4 in human MCF7 cells assessed as reduction in BAF155 asymmetric dimethylation at 2.2 to 20 uM incubated for 2 days; format: cell-based
[25] = molecular target: T4, Protein arginine N-methyltransferase 3; assay: Inhibition of PRMT3 (unknown origin) expressed in HEK293T cells were co-transfected with GFP-tagged histone H4 peptide assessed as reduction in H4R3 arginine asymmetric dimethylation at 2.2 to 20 uM incubated for 20 hrs; format: cell-based
Target sequence in this assay (O60678 2-531 limits assumed): as the sequence (O60678 2-531 limits assumed) above

SMILES: CC(C)Oc1ccc(-c2c[nH]cc2CN(C)CCN)cc1
- IC50 [1]: 0.004 to 0.119 µM
- inhibition [2]: Active

SMILES: CNCCN1CCC(c2cc(CN(C)C(=O)c3cccc(Oc4ccccc4)c3)ccn2)CC1
- inhibition [3]: Active

SMILES: CCC(=O)Nc1cccc(-c2c[nH]cc2CN(C)CCN)c1
- TDI [4]: inactive
- inhibition [5]: > 40%
- inhibition [6]: > 80%
- inhibition [7]: > 80%
- inhibition [8]: > 40%
- inhibition [9]: > 80%
- inhibition [10]: inactive
- Activity (MCF7): Non-Toxic
- IC50 [11]: 0.13 µM
- inhibition [12]: inactive
- Activity (PNT2): Non-Toxic
- Activity (HEK-293T): Non-Toxic
- inhibition [13]: > 40%
- IC50 [14]: 6.7 µM
- inhibition [14]: Dose-dependent effect
- inhibition [15]: > 80%
- IC50 [16]: 0.17 µM
- IC50 [17]: 2 µM
- inhibition [18]: Active
- IC50 [19]: 0.028 µM
- IC50 [20]: 15 µM
- inhibition [21]: > 40%
- Activity [22]: inactive
- inhibition [23]: Active

SMILES: C=CC(=O)Nc1cccc(-c2c[nH]cc2CN(C)CCO)c1
- Activity (MCF7): Non-Toxic
- IC50 [11]: 23 µM
- Activity (PNT2): Non-Toxic
- Activity (HEK-293T): Non-Toxic
- inhibition [24]: inactive
- inhibition [15]: 80%
- inhibition [25]: inactive
- IC50 [17]: 51 µM
- inhibition [18]: inactive
- IC50 [19]: 9.8 µM
- IC50 [20]: > 200 µM
- inhibition [21]: 50%
- Activity [22]: inactive
